In brackets after ≈: the same amount, converted by molar mass. Activity calls are given as the source filed them. The calls are words filed in the database; no cut-off is given here.
Legend:
Athelia rolfsii = assay: Antifungal activity against Athelia rolfsii assessed as growth inhibition at 28 degC; type: functional; conditions: Agroathelia rolfsii; read-out: ED50 (the source's name)
In short: (§1)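 Poisoned food technique on PDA: compound in acetone added to medium at 1000, 500, 250, 125, 100, 50, 25 and 10 μg/mL (final in medium). Acetone 1 mL serves as the control. A 5 mm mycelial disk from a 2-week-old colony is placed centrally. Plates are incubated at 28 °C until control growth is nearly complete. Colony diameter is measured and %inhibition = (C−T)/C×100, four replicates. ED50 is obtained by probit analysis of Abbott-corrected inhibition.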

Sclerotinia sclerotiorum [1] = assay: Antifungal activity against Sclerotinia sclerotiorum assessed as growth inhibition at 28 degC; type: functional; conditions: read-out: ED50 (the source's name); in short: as §1
Macrophomina phaseolina [2] = assay: Antifungal activity against Macrophomina phaseolina assessed as growth inhibition at 28 degC; type: functional; conditions: read-out: ED50 (the source's name); in short: as §1
Macrophomina phaseolina [3] = assay: Antifungal activity against Rhizoctonia bataticola assessed as growth inhibition at 28 degC; type: functional; conditions: read-out: ED50 (the source's name); in short: as §1
Sclerotinia sclerotiorum [4] = assay: Antifungal activity against Sclerotinia sclerotiorum infected pea plants assessed as prevention of water soaked spots at 5 % aqueous emulsion measured on day 21; type: functional, organism-based
In short: (§2)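 Greenhouse pea assay: S. sclerotiorum inoculum grown in potato dextrose broth, homogenized and mixed into autoclaved, sieved composted soil, then incubated 5-7 days at ~25 °C. Formulated compound is applied as 1 or 5% aqueous emulsion at 5.0 mL per 150 cm3 soil and held 7 days in sealed bags. Symptoms (water-soaked spots) and symptomless plants are scored 7, 14 and 21 days after transplanting, 20 plants per treatment.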

Sclerotinia sclerotiorum [5] = assay: Antifungal activity against Sclerotinia sclerotiorum infected pea plants assessed as healthy plants at 5 % aqueous emulsion measured on day 21; type: functional; in short: as §2
Sclerotinia sclerotiorum [6] = assay: Antifungal activity against Sclerotinia sclerotiorum infected pea plants assessed as healthy plants at 1 % aqueous emulsion measured on day 21; type: functional; in short: as §2
Sclerotinia sclerotiorum [7] = assay: Antifungal activity against Sclerotinia sclerotiorum infected pea plants assessed as healthy plants at 1 % aqueous emulsion measured on day 7; type: functional; in short: as §2
Sclerotinia sclerotiorum [8] = assay: Antifungal activity against Sclerotinia sclerotiorum infected pea plants assessed as healthy plants at 0.364 mL of ai/150cm'3 measured after 21 days; type: functional
In short: (§3)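 S. sclerotiorum inoculum was grown in potato dextrose broth at 27 °C for 7 days, then in water at 20 °C for 3-4 weeks, then homogenized, filtered and sonicated. It was mixed into sieved, autoclaved compost soil and held about 25 °C for 5-7 days. Fungicide was incorporated and soil was bagged 7 days. Pea was transplanted. Symptomless plants were scored at 7, 14 and 21 days (20 plants/treatment, six trials), arcsine-square-root transformed, repeated-measures ANOVA.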

Sclerotinia sclerotiorum [9] = assay: Antifungal activity against Sclerotinia sclerotiorum infected pea plants assessed as healthy plants at 0.364 mL of ai/150cm'3 measured after 14 days; type: functional; in short: as §3

Row | SMILES | EC50 (Athelia rolfsii) | EC50 (Sclerotinia sclerotiorum [1]) | EC50 (Macrophomina phaseolina [2]) | EC50 (Macrophomina phaseolina [3]) | Activity (Sclerotinia sclerotiorum [4]) | Activity (Sclerotinia sclerotiorum [5]) | Activity (Sclerotinia sclerotiorum [6]) | Activity (Sclerotinia sclerotiorum [7]) | Activity (Sclerotinia sclerotiorum [8]) | Activity (Sclerotinia sclerotiorum [9])
1 | CO/N=C(C)\C=C\C1C(C)=CCCC1(C)C (configuration not stated) | 259 µg/mL (≈ 1170 µM) | 517 µg/mL (≈ 2340 µM) | 311 µg/mL (≈ 1400 µM) | 413 µg/mL (≈ 1870 µM) |  |  |  |  |  | 
2 | CCCCCCCO/N=C(C)\C=C\C1C(C)=CCCC1(C)C (configuration not stated) | 956 µg/mL (≈ 3130 µM) | 419 µg/mL (≈ 1370 µM) | 1090 µg/mL (≈ 3570 µM) | 566 µg/mL (≈ 1850 µM) |  |  |  |  |  | 
3 | CCCO/N=C(C)\C=C\C1C(C)=CCCC1(C)C (configuration not stated) | 132 µg/mL (≈ 530 µM) | 220 µg/mL (≈ 881 µM) | 236 µg/mL (≈ 945 µM) | 157 µg/mL (≈ 629 µM) |  |  |  |  |  | 
4 | CCCCO/N=C(C)/C=C/C1C(C)=CCCC1(C)C (configuration not stated) | 113 µg/mL (≈ 430 µM) | 107 µg/mL (≈ 408 µM) | 101 µg/mL (≈ 382 µM) | 67.9 µg/mL (≈ 258 µM) |  |  |  |  |  | 
5 | CC1=CCCC(C)(C)C1/C=C/C(C)=N\OCCC(C)C (configuration not stated) | 367 µg/mL (≈ 1320 µM) | 375 µg/mL (≈ 1350 µM) | 625 µg/mL (≈ 2250 µM) | 125 µg/mL (≈ 452 µM) |  |  |  |  |  | 
6 | CC1=CCCC(C)(C)C1/C=C/C(C)=N/OCCC(C)C (configuration not stated) | 257 µg/mL (≈ 927 µM) | 273 µg/mL (≈ 986 µM) | 666 µg/mL (≈ 2400 µM) | 723 µg/mL (≈ 2600 µM) |  |  |  |  |  | 
7 | CCCCO/N=C(C)\C=C\C1C(C)=CCCC1(C)C (configuration not stated) | 88.9 µg/mL (≈ 337 µM) | 164 µg/mL (≈ 621 µM) | 174 µg/mL (≈ 660 µM) | 114 µg/mL (≈ 431 µM) |  |  |  |  |  | 
8 | CCCO/N=C(C)/C=C/C1C(C)=CCCC1(C)C (configuration not stated) | 101 µg/mL (≈ 406 µM) | 257 µg/mL (≈ 1030 µM) | 181 µg/mL (≈ 727 µM) | 32.4 µg/mL (≈ 130 µM) |  |  |  |  |  | 
9 | CCCCCCO/N=C(C)\C=C\C1C(C)=CCCC1(C)C (configuration not stated) | 912 µg/mL (≈ 3130 µM) | 244 µg/mL (≈ 837 µM) | 963 µg/mL (≈ 3300 µM) | 327 µg/mL (≈ 1120 µM) |  |  |  |  |  | 
10 | CC1=CCCC(C)(C)C1/C=C/C(C)=N\OCC(C)C (configuration not stated) | 47.6 µg/mL (≈ 181 µM) | 79 µg/mL (≈ 300 µM) | 101 µg/mL (≈ 383 µM) | 58.7 µg/mL (≈ 223 µM) |  |  |  |  |  | 
11 | CCCCCCCCO/N=C(C)/C=C/C1C(C)=CCCC1(C)C (configuration not stated) | 1040 µg/mL (≈ 3250 µM) | 837 µg/mL (≈ 2620 µM) | 824 µg/mL (≈ 2580 µM) | 1090 µg/mL (≈ 3430 µM) |  |  |  |  |  | 
12 | CCCCCCCCO/N=C(C)\C=C\C1C(C)=CCCC1(C)C (configuration not stated) | 1360 µg/mL (≈ 4250 µM) | 584 µg/mL (≈ 1830 µM) | 1110 µg/mL (≈ 3470 µM) | 1610 µg/mL (≈ 5050 µM) |  |  |  |  |  | 
13 | CCCCCCO/N=C(C)/C=C/C1C(C)=CCCC1(C)C (configuration not stated) | 573 µg/mL (≈ 1970 µM) | 428 µg/mL (≈ 1470 µM) | 751 µg/mL (≈ 2580 µM) | 895 µg/mL (≈ 3070 µM) |  |  |  |  |  | 
14 | CCO/N=C(C)/C=C/C1C(C)=CCCC1(C)C (configuration not stated) | 410 µg/mL (≈ 1740 µM) | 295 µg/mL (≈ 1250 µM) | 732 µg/mL (≈ 3110 µM) | 393 µg/mL (≈ 1670 µM) |  |  |  |  |  | 
15 | CCCCCO/N=C(C)\C=C\C1C(C)=CCCC1(C)C (configuration not stated) | 41.6 µg/mL (≈ 150 µM) | 21.4 µg/mL (≈ 77.1 µM) | 31.1 µg/mL (≈ 112 µM) | 57.6 µg/mL (≈ 207 µM) | Active | >90% | 40% | 65% |  | 
16 | CC1=CCCC(C)(C)C1/C=C/C(C)=N\OC(C)C (configuration not stated) | 129 µg/mL (≈ 517 µM) | 190 µg/mL (≈ 764 µM) | 198 µg/mL (≈ 794 µM) | 116 µg/mL (≈ 467 µM) |  |  |  |  |  | 
17 | CCCCCO/N=C(C)/C=C/C1C(C)=CCCC1(C)C (configuration not stated) | 43.6 µg/mL (≈ 157 µM) | 32.7 µg/mL (≈ 118 µM) | 94.8 µg/mL (≈ 342 µM) | 39.2 µg/mL (≈ 141 µM) |  |  |  |  |  | 
18 | CCO/N=C(C)\C=C\C1C(C)=CCCC1(C)C (configuration not stated) | 415 µg/mL (≈ 1760 µM) | 261 µg/mL (≈ 1110 µM) | 394 µg/mL (≈ 1670 µM) | 246 µg/mL (≈ 1050 µM) |  |  |  |  |  | 
19 | COC(=O)Nc1nc2ccccc2[nH]1 [CARBENDAZIM] |  |  |  |  |  |  |  |  | 75% | 80%
20 | CCCCCCCCCCO/N=C(C)\C=C\C1C(C)=CCCC1(C)C (configuration not stated) | 1110 µg/mL (≈ 3190 µM) | 477 µg/mL (≈ 1370 µM) | 1760 µg/mL (≈ 5060 µM) | 2060 µg/mL (≈ 5920 µM) |  |  |  |  |  | 
21 | CO/N=C(C)/C=C/C1C(C)=CCCC1(C)C (configuration not stated) | 238 µg/mL (≈ 1070 µM) | 442 µg/mL (≈ 2000 µM) | 307 µg/mL (≈ 1380 µM) | 388 µg/mL (≈ 1750 µM) |  |  |  |  |  | 
22 | CCCCCCCCCCO/N=C(C)/C=C/C1C(C)=CCCC1(C)C (configuration not stated) | 842 µg/mL (≈ 2420 µM) | 681 µg/mL (≈ 1960 µM) | 957 µg/mL (≈ 2750 µM) | 1940 µg/mL (≈ 5590 µM) |  |  |  |  |  | 
23 | CCCCCCCO/N=C(C)/C=C/C1C(C)=CCCC1(C)C (configuration not stated) | 975 µg/mL (≈ 3190 µM) | 392 µg/mL (≈ 1280 µM) | 717 µg/mL (≈ 2350 µM) | 919 µg/mL (≈ 3010 µM) |  |  |  |  |  | 
24 | CC1=CCCC(C)(C)C1/C=C/C(C)=N/OC(C)C (configuration not stated) | 35.5 µg/mL (≈ 142 µM) | 182 µg/mL (≈ 729 µM) | 126 µg/mL (≈ 505 µM) | 56.6 µg/mL (≈ 227 µM) |  |  |  |  |  | 
25 | CC1=CCCC(C)(C)C1/C=C/C(C)=N/OCC(C)C (configuration not stated) | 45.2 µg/mL (≈ 172 µM) | 94.1 µg/mL (≈ 357 µM) | 103 µg/mL (≈ 391 µM) | 50.6 µg/mL (≈ 192 µM) |  |  |  |  |  | 
